Key:
[1] = system: Plasmodium falciparum; assay: Antimalarial activity against chloroquine-resistant Plasmodium falciparum FcB1 after 24 hrs; assay type: functional, organism-based; settings: FcB1, 24 h
Summary of the method: (§1)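 Asynchronous P. falciparum cultures in human erythrocytes (1% parasitemia, 1% final hematocrit) exposed to serially diluted compounds (DMSO stock, final DMSO ≤0.1%) for 24 h at 37 °C, then 0.5 µCi [3H]hypoxanthine per well added for a further 24 h. Growth inhibition from incorporated radioactivity versus drug-free control on the same plate; IC50 from concentration-response curve, means ± standard deviations of several independent experiments.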

[2] = system: MRC5; assay: Cytotoxicity against human MRC5 cells; assay type: cell-based
[3] = system: Plasmodium falciparum; assay: Antimalarial activity against chloroquine-sensitive Plasmodium falciparum Thai after 24 hrs; assay type: functional, organism-based; summary of the method: as §1
[4] = Selectivity index, IC50 for MRC5 cells to IC50 for chloroquine-resistant Plasmodium falciparum FcB1; assay type: functional
Summary of the method: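 Ratio of IC50 on MRC-5 human diploid embryonic lung cells to IC50 on FcB1 parasites, the latter from the 24 h drug plus 24 h [3H]hypoxanthine incorporation assay.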

[5] = Resistance index, IC50 for chloroquine-resistant Plasmodium falciparum FcB1 to chloroquine-sensitive Plasmodium falciparum Thai; assay type: functional
Summary of the method: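 Ratio of IC50 values between the sensitive Thai and resistant FcB1 strains, each from the [3H]hypoxanthine incorporation assay (24 h drug exposure then 24 h label, asynchronous cultures, 1% parasitemia, 1% hematocrit).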

[6] = biological target: T1, Histidine-rich protein PFHRP-II (Plasmodium falciparum, UniProt P05227); assay: Inhibition of beta-hematin formation; assay type: functional
T1 sequence (P05227 whole entry): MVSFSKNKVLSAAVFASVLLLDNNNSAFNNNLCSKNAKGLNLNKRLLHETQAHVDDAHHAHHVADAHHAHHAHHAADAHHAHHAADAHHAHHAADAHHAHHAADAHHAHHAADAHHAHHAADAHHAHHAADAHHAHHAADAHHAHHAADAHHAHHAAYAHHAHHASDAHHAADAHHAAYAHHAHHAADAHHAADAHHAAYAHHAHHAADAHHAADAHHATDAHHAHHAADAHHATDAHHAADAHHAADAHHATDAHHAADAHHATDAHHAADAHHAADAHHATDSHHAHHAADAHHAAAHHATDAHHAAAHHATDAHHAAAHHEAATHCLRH

[7] = biological target: T2, Histidine-rich protein PFHRP-II (Plasmodium falciparum) (UniProt P05227); assay: Relative chloroquine IC50 for beta-hematin formation; assay type: functional
T2 sequence (whole entry): T1 sequence (P05227 whole entry)

[8] = biological target: T2, Histidine-rich protein PFHRP-II (Plasmodium falciparum); assay: Inhibition of beta-hematin formation at 5 mM; assay type: functional
[9] = biological target: T2, Histidine-rich protein PFHRP-II (Plasmodium falciparum); assay: Inhibition of beta-hematin formation at 10 mM; assay type: functional
[10] = biological target: T2, Histidine-rich protein PFHRP-II (Plasmodium falciparum); assay: Inhibition of beta-hematin formation at 1 to 20 mM; assay type: functional
[11] = biological target: T2, Histidine-rich protein PFHRP-II (Plasmodium falciparum); assay: Inhibition of beta-hematin formation at 4.2 mM; assay type: functional
[12] = biological target: T2, Histidine-rich protein PFHRP-II (Plasmodium falciparum); assay: Inhibition of beta-hematin formation at 8.4; assay type: functional; settings: concentration not given here
[13] = biological target: T2, Histidine-rich protein PFHRP-II (Plasmodium falciparum); assay: Inhibition of beta-hematin formation at 5.7 mM; assay type: functional
[14] = biological target: T2, Histidine-rich protein PFHRP-II (Plasmodium falciparum); assay: Inhibition of beta-hematin formation at 11.4 mM; assay type: functional

CC(=O)O[C@H]1CC[C@]2(C)[C@H]3CC=C4[C@@H]5[C@@H](C)[C@H](C)CC[C@]5(C(=O)NCCCN5CCN(CCCN(CC(C)C)CC(C)C)CC5)CC[C@@]4(C)[C@]3(C)CC[C@H]2C1(C)C
IC50 [1]: 18.8 µM

CCCCN(CCCC)CCCN1CCN(CCCNC(=O)[C@]23CC[C@@H](C)[C@H](C)[C@H]2C2=CC[C@@H]4[C@@]5(C)CC[C@H](OC(C)=O)C(C)(C)[C@@H]5CC[C@@]4(C)[C@]2(C)CC3)CC1
IC50 [1]: 1 µM

CC(=O)O[C@H]1CC[C@]2(C)[C@H]3CC=C4[C@@H]5[C@@H](C)[C@H](C)CC[C@]5(C(=O)NCCCN5CCN(CCCN(CC6CCCCC6)CC6CCCCC6)CC5)CC[C@@]4(C)[C@]3(C)CC[C@H]2C1(C)C
IC50 [1]: > 100 µM

COc1ccc(CN(CCCN2CCN(CCCNC(=O)[C@]34CC[C@@H](C)[C@H](C)[C@H]3C3=CC[C@@H]5[C@@]6(C)CC[C@H](OC(C)=O)C(C)(C)[C@@H]6CC[C@@]5(C)[C@]3(C)CC4)CC2)Cc2ccc(OC)cc2)cc1
IC50 [1]: 6.5 µM

CC(=O)O[C@H]1CC[C@]2(C)[C@H]3CC=C4[C@@H]5[C@@H](C)[C@H](C)CC[C@]5(C(=O)NCCCN5CCN(CCCN(Cc6ccc(Cl)cc6)Cc6ccc(Cl)cc6)CC5)CC[C@@]4(C)[C@]3(C)CC[C@H]2C1(C)C
IC50 [1]: 46 µM

CC(=O)O[C@H]1CC[C@]2(C)[C@H]3CC=C4[C@@H]5[C@@H](C)[C@H](C)CC[C@]5(C(=O)NCCCN5CCN(CCCNCc6ccc([N+](=O)[O-])cc6)CC5)CC[C@@]4(C)[C@]3(C)CC[C@H]2C1(C)C
IC50 [2]: 5.39 µM | IC50 [3]: 0.98 µM | Selectivity index [4]: 5.2 | Ratio [5]: 1.06 | IC50 [1]: 1.04 µM

CC(=O)O[C@H]1CC[C@]2(C)[C@H]3CC=C4[C@@H]5[C@@H](C)[C@H](C)CC[C@]5(C(=O)NCCCN5CCN(CCCN(Cc6ccc(Br)cc6)Cc6ccc(Br)cc6)CC5)CC[C@@]4(C)[C@]3(C)CC[C@H]2C1(C)C
IC50 [1]: > 100 µM

CC(=O)O[C@H]1CC[C@]2(C)[C@H]3CC=C4[C@@H]5[C@@H](C)[C@H](C)CC[C@]5(C(=O)NCCCN5CCN(CCCN)CC5)CC[C@@]4(C)[C@]3(C)CC[C@H]2C1(C)C
IC50 [6]: > 20000 µM | IC50 [2]: 1.61 µM | Ratio IC50 [7]: > 3.4 | IC50 [3]: 0.46 µM | inhibition [8]: 12.9% | inhibition [9]: 24.6% | Selectivity index [4]: 9.6 | Ratio [5]: 0.37 | IC50 [1]: 0.17 µM

CC(=O)O[C@H]1CC[C@]2(C)[C@H]3CC=C4[C@@H]5[C@@H](C)[C@H](C)CC[C@]5(C(=O)NCCCN5CCN(CCCN(Cc6ccc(F)cc6)Cc6ccc(F)cc6)CC5)CC[C@@]4(C)[C@]3(C)CC[C@H]2C1(C)C
IC50 [1]: 20.3 µM

CC(=O)O[C@H]1CC[C@]2(C)[C@H]3CC=C4[C@@H]5[C@@H](C)[C@H](C)CC[C@]5(C(=O)NCCCN5CCN(CCCN(CCCc6ccccc6)CCCc6ccccc6)CC5)CC[C@@]4(C)[C@]3(C)CC[C@H]2C1(C)C
IC50 [1]: 8.06 µM

CC(=O)O[C@H]1CC[C@]2(C)[C@H]3CC=C4[C@@H]5[C@@H](C)[C@H](C)CC[C@]5(C(=O)O)CC[C@@]4(C)[C@]3(C)CC[C@H]2C1(C)C [O-ACETYLURSOLIC ACID]
inhibition [10]: 0% | IC50 [1]: 24.9 µM

CC(=O)O[C@H]1CC[C@]2(C)[C@H]3CC=C4[C@@H]5[C@@H](C)[C@H](C)CC[C@]5(C(=O)NCCCN5CCN(CCCN(Cc6ccccc6)Cc6ccccc6)CC5)CC[C@@]4(C)[C@]3(C)CC[C@H]2C1(C)C
IC50 [1]: 21.1 µM

CC(=O)O[C@H]1CC[C@]2(C)[C@H]3CC=C4[C@@H]5[C@@H](C)[C@H](C)CC[C@]5(C(=O)NCCCN5CCN(CCCN(CC6CC6)CC6CC6)CC5)CC[C@@]4(C)[C@]3(C)CC[C@H]2C1(C)C
IC50 [2]: 2.53 µM | IC50 [3]: 0.95 µM | Selectivity index [4]: 5.1 | Ratio [5]: 0.51 | IC50 [1]: 0.49 µM

CC(=O)O[C@H]1CC[C@]2(C)[C@H]3CC=C4[C@@H]5[C@@H](C)[C@H](C)CC[C@]5(C(=O)NCCCN5CCN(CCCN(Cc6ccc(O)cc6)Cc6ccc(O)cc6)CC5)CC[C@@]4(C)[C@]3(C)CC[C@H]2C1(C)C
IC50 [6]: 5250 µM | IC50 [2]: 1.57 µM | Ratio IC50 [7]: 0.89 | IC50 [3]: 0.35 µM | Selectivity index [4]: 9.7 | inhibition [11]: 39.6% | Ratio [5]: 0.46 | IC50 [1]: 0.16 µM | inhibition [12]: 82.2%

CCCCCCCN(CCCCCCC)CCCN1CCN(CCCNC(=O)[C@]23CC[C@@H](C)[C@H](C)[C@H]2C2=CC[C@@H]4[C@@]5(C)CC[C@H](OC(C)=O)C(C)(C)[C@@H]5CC[C@@]4(C)[C@]2(C)CC3)CC1
IC50 [1]: 41.8 µM

CCN(CC)CCCC(C)Nc1ccnc2cc(Cl)ccc12 (stereo unspecified)
inhibition [8]: 36.9% | inhibition [9]: 97.4%

CC(=O)O[C@H]1CC[C@]2(C)[C@H]3CC=C4[C@@H]5[C@@H](C)[C@H](C)CC[C@]5(C(=O)NCCCN5CCN(CCCN(Cc6ccc([N+](=O)[O-])cc6)Cc6ccc([N+](=O)[O-])cc6)CC5)CC[C@@]4(C)[C@]3(C)CC[C@H]2C1(C)C
IC50 [6]: > 20000 µM | IC50 [2]: 18.3 µM | Ratio IC50 [7]: > 3.4 | IC50 [3]: 3.05 µM | inhibition [13]: 3.6% | inhibition [14]: 18.6% | Selectivity index [4]: 5.1 | Ratio [5]: 1.17 | IC50 [1]: 3.57 µM

C[C@H]1[C@H](C)CC[C@]2(C(=O)NCCCN3CCN(CCCN)CC3)CC[C@]3(C)C(=CC[C@@H]4[C@@]5(C)CC[C@H](O)C(C)(C)[C@@H]5CC[C@]43C)[C@H]12
IC50 [1]: 0.32 µM

CCCN(CCC)CCCN1CCN(CCCNC(=O)[C@]23CC[C@@H](C)[C@H](C)[C@H]2C2=CC[C@@H]4[C@@]5(C)CC[C@H](OC(C)=O)C(C)(C)[C@@H]5CC[C@@]4(C)[C@]2(C)CC3)CC1
IC50 [2]: 1.96 µM | IC50 [3]: 1 µM | Selectivity index [4]: 2.5 | Ratio [5]: 0.79 | IC50 [1]: 0.8 µM

CC(=O)O[C@H]1CC[C@]2(C)[C@H]3CC=C4[C@@H]5[C@@H](C)[C@H](C)CC[C@]5(C(=O)NCCCN5CCN(CCCNCc6ccc(O)cc6)CC5)CC[C@@]4(C)[C@]3(C)CC[C@H]2C1(C)C
IC50 [2]: 2.1 µM | IC50 [3]: 0.18 µM | Selectivity index [4]: 27 | Ratio [5]: 0.43 | IC50 [1]: 0.08 µM

C[C@H]1[C@H](C)CC[C@]2(C(=O)O)CC[C@]3(C)C(=CC[C@@H]4[C@@]5(C)CC[C@H](O)C(C)(C)[C@@H]5CC[C@]43C)[C@H]12 [URSOLIC ACID]
IC50 [6]: > 20000 µM | Ratio IC50 [7]: > 3.4 | inhibition [8]: 17.9% | IC50 [1]: 52.9 µM
